Test results from ChEMBL document CHEMBL3232879, “4,5,6,7-Tetrahydro-isoxazolo-[4,5-c]-pyridines as a new class of cytotoxic Hsp90 inhibitors” (Eur J Med Chem, 2014).
The source made the active and inactive calls. No cut-off for these calls is given here.

Key:
K562 [1] = test: Induction of apoptosis in human K562 cells assessed as hypoploid nuclei accumulated in sub-G0-G1 phase after 72 hrs by propidium iodide staining-based fluorescence microscopic analysis; conditions: K562, 72 h
K562 [2] = test: Cell cycle arrest in human K562 cells assessed as accumulation at G1 phase at 10 uM after 24 hrs by propidium iodide staining-based flow cytometric analysis; assay type: functional
Outline: (§1)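 K562 cells exposed for 24 h, then washed once in ice-cold PBS. Resuspended at 1×10^6 cells/mL in a hypotonic solution of propidium iodide in 0.1% sodium citrate with 0.03% (v/v) Nonidet P-40 for 30 min. Filtered through nylon cloth, then single-parameter DNA fluorescence histograms read by flow cytometry. Cell-cycle phase distribution obtained by modelling, with untreated cells as control.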

K562 [3] = test: Cell cycle arrest in human K562 cells assessed as reduction of S phase fraction at 10 uM after 24 hrs by propidium iodide staining-based flow cytometric analysis; assay type: functional
Outline: as §1

[4] = molecular target: Heat shock protein HSP 90-alpha (Homo sapiens, UniProt P07900); test: Displacement of GM-FTC from Hsp90-alpha (unknown origin) after 4 hrs by fluorescence polarization assay
K562 [5] = test: Cytotoxicity against human K562 cells assessed as growth inhibition after 72 hrs by trypan blue exclusion assay; assay type: functional, cell-based; conditions: for IC50: K562, 72 h
Outline: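 K562 cells, 2×10^5 per well in 1 mL complete medium, exposed to a range of drug concentrations. Cells stained with trypan blue and counted on a hemocytometer; dye-uptaking cells scored nonviable. Viable count expressed as percent of control proliferation; IC50 is the concentration giving 50% growth inhibition. Methods give 48 h incubation, table footnote 72 h exposure.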

NCI-H460 = test: Cytotoxicity against human NCI-H460 cells assessed as growth inhibition after 72 hrs by sulforhodamine B assay; assay type: functional, cell-based; conditions: NCI-H460, 72 h
Outline: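 Log-phase NCI-H460 cells seeded, drug added 24 h later, exposed 72 h. Survival read by sulforhodamine B staining. IC50 fitted by curve analysis as the concentration halving cell number relative to untreated controls.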

K562 [6] = test: Cell cycle arrest in human K562 cells assessed as accumulation at G1 phase at 75 uM after 24 hrs by propidium iodide staining-based flow cytometric analysis; assay type: functional
Outline: as §1

K562 [7] = test: Cell cycle arrest in human K562 cells assessed as reduction of S phase fraction at 75 uM after 24 hrs by propidium iodide staining-based flow cytometric analysis; assay type: functional
Outline: as §1

K562 [8] = test: Cell cycle arrest in human K562 cells assessed as reduction of S phase fraction at 1 uM after 24 hrs by propidium iodide staining-based flow cytometric analysis; assay type: functional
Outline: as §1

K562 [9] = test: Cell cycle arrest in human K562 cells assessed as accumulation at G1 phase at 1 uM after 24 hrs by propidium iodide staining-based flow cytometric analysis; assay type: functional
Outline: as §1

Row | Structure (SMILES) | IC50 [4] | IC50 (NCI-H460) | further results
1 | CCNC(=O)c1noc2c1CN(C(=O)c1cc(C(C)C)c(O)cc1O)CC2 | 0.029 µM | 0.45 µM | AC50 (K562 [1]): 5.4 µM; Activity (K562 [2]): Active; Activity (K562 [3]): Active; growth inhibition (GI) (K562 [5]): Dose-dependent effect; IC50 (K562 [5]): 0.72 µM
2 | CCOC(=O)c1noc2c1CN(C(=O)c1cc(Cl)c(O)cc1O)CC2 | 0.16 µM | > 20 µM | –
3 | CCNC(=O)c1noc2c1CN(C(=O)Nc1cc(C(C)C)c(O)cc1O)CC2 | > 100 µM | > 1 µM | –
4 | CC(C)c1cc(C(=O)N2CCc3onc(C(=O)NCCN4CCOCC4)c3C2)c(O)cc1O | 0.054 µM | 0.19 µM | –
5 | CCNC(=O)c1noc2c1CN(C(=O)c1ccc(O)cc1O)CC2 | 1.2 µM | > 20 µM | –
6 | CCNC(=O)c1noc2c1CN(Cc1cc(Cl)c(O)cc1O)CC2 | 1.4 µM | > 20 µM | –
7 | CCOC(=O)c1noc2c1CN(C(=O)c1cc(C(C)C)c(O)cc1O)CC2 | 0.1 µM | 0.87 µM | –
8 | CC(C)c1cc(C(=O)N2CCc3onc(C(=O)NC4CCCC4)c3C2)c(O)cc1O | 0.068 µM | 0.9 µM | –
9 | COC(=O)c1noc2c1CN(C(C)=O)CC2 | > 100 µM | > 1 µM | –
10 | CCNC(=O)c1noc2c1CN(C(=O)c1cc(Cl)c(O)cc1O)CC2 | 0.11 µM | 9.7 µM | Activity (K562 [6]): Active; AC50 (K562 [1]): > 100 µM; growth inhibition (GI) (K562 [5]): Dose-dependent effect; IC50 (K562 [5]): 32.6 µM; Activity (K562 [7]): Active
11 | CCNC(=O)c1noc2c1CN(C(=O)Nc1cc(Cl)c(O)cc1O)CC2 | > 100 µM | > 1 µM | –
12 | CCNC(=O)c1noc2c1CN(C(=O)c1cc(C(C)C)c(OC(C)=O)cc1OC(C)=O)CC2 | – | 0.23 µM | –
13 | C=CCNC1=C2C[C@@H](C)C[C@H](OC)[C@H](O)[C@@H](C)/C=C(\C)[C@H](OC(N)=O)[C@@H](OC)/C=C\C=C(/C)C(=O)NC(=CC1=O)C2=O [TANESPIMYCIN] | – | – | AC50 (K562 [1]): 3.1 µM; Activity (K562 [8]): Active; IC50 (K562 [5]): 0.15 µM; Activity (K562 [9]): Active
14 | CCOC(=O)c1noc2c1CN(C(=O)c1ccc(O)cc1O)CC2 | 3.9 µM | > 20 µM | –
15 | CC(C)c1cc(C(=O)N2CCc3onc(C(=O)NCCCl)c3C2)c(O)cc1O | 0.034 µM | 0.2 µM | –
